ChEMBL document CHEMBL1155748, “New jatrophane diterpenoid esters from Euphorbia turczaninowii” (J Nat Prod, 2001)
Values after ≈ are worked out from the molar mass of the structure shown.

Tests used:
[1] = organism: Mus musculus; assay: Toxicity in mouse assessed as irritant dose causing ear redness after 24 hours by inflammation assay; type: organism-based; conditions: in vivo
Summary of the method: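 Compound applied to the mouse ear as an acetone (Me2CO) solution. Ear redness was scored 4 and 24 h after application. […] TPA served as the reference irritant.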

[2] = test system: B16; assay: Cytotoxicity against mouse B16 cells by MTT assay; type: functional, cell-based
[3] = organism: Mus musculus; assay: Toxicity in mouse assessed as irritant dose causing ear redness after 4 hours by inflammation assay; type: organism-based; conditions: in vivo
Summary of the method: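 Test solution in Me2CO applied to the mouse ear; ear redness scored 4 and 24 h after application. […] TPA (12-O-tetradecanoylphorbol 13-acetate) run as reference irritant.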

C=C1[C@H](OC(=O)c2ccccc2)[C@@H](OC(C)=O)[C@@H](OC(C)=O)C(C)(C)/C=C/[C@H](C)C(=O)[C@@]2(OC(C)=O)C[C@@](C)(OC(C)=O)[C@H](OC(C)=O)[C@@H]2[C@H]1OC(C)=O
ID50 [1]: > 100 µg | IC50 [2]: > 5 µg/mL

CC[C@]1(O)C[C@@H]2CN(CCc3c([nH]c4ccccc34)[C@@](C(=O)OC)(c3cc4c(cc3OC)N(C)[C@H]3[C@@](O)(C(=O)OC)[C@H](OC(C)=O)[C@]5(CC)C=CCN6CC[C@]43[C@@H]65)C2)C1 [VINBLASTINE]
IC50 [2]: 3.6 µg/mL (≈ 4.44 µM)

C=C1[C@H](OC(C)=O)[C@@H](OC(C)=O)[C@@H](OC(C)=O)C(C)(C)/C=C/[C@H](C)C(=O)[C@@]2(OC(C)=O)C[C@@](C)(OC(=O)c3ccccc3)[C@H](OC(C)=O)[C@@H]2[C@H]1OC(C)=O
ID50 [1]: > 100 µg | IC50 [2]: > 5 µg/mL

C=C1[C@H](OC(C)=O)[C@H]2[C@@H](OC(C)=O)[C@@H](C)C[C@]2(OC(C)=O)C(=O)[C@@H](C)/C=C/C(C)(C)C(=O)[C@H](OC(C)=O)[C@H]1OC(=O)c1ccccc1
ID50 [1]: > 100 µg

CCCCCCCCCCCCCC(=O)O[C@@H]1[C@@H](C)[C@@]2(O)[C@@H](C=C(CO)C[C@]3(O)C(=O)C(C)=C[C@@H]23)[C@@H]2C(C)(C)[C@]12OC(C)=O [PHORBOL MYRISTATE ACETATE]
ID50 [1]: 0.0085 µg | ID50 [3]: 0.012 µg

C=C1[C@H](OC(C)=O)[C@H]2[C@@H](OC(C)=O)[C@@H](C)C[C@]2(OC(C)=O)C(=O)[C@@H](C)/C=C/C(C)(C)C(=O)[C@H](OC(C)=O)[C@H]1OC(C)=O
ID50 [1]: > 100 µg

C=C1[C@H](OC(=O)c2ccccc2)[C@@H](OC(C)=O)[C@@H](OC(C)=O)C(C)(C)/C=C/[C@H](C)C(=O)[C@@]2(OC(C)=O)C[C@H](C)[C@H](OC(C)=O)[C@@H]2[C@H]1OC(C)=O
ID50 [1]: > 100 µg

C=C1[C@H](OC(C)=O)[C@H]2[C@@H](OC(C)=O)[C@](C)(OC(=O)c3ccccc3)C[C@]2(OC(C)=O)C(=O)[C@@H](C)/C=C/C(C)(C)C(=O)[C@H](OC(C)=O)[C@H]1OC(C)=O
ID50 [1]: > 100 µg
